Measured values as given in ChEMBL document CHEMBL1154647, “Synthesis, spectral characterization and biological evaluation of phosphorylated derivatives of galanthamine” (Eur J Med Chem, 2010).
≈ marks a conversion by molar mass, not a printed value.

Tests used:
Brain [1] = test: Antioxidant activity in Wistar rat brain assessed as inhibition of lipid peroxidation; type: functional, tissue-based
Brain [2] = test: Antioxidant activity in Wistar rat brain assessed as reduction in glutathione content; type: functional, tissue-based
Method in brief: (§1)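 Wistar rat brain was homogenised 1:40 (w/v) in 0.1 M phosphate buffer, pH 7.4, with 1 mM EDTA. Total glutathione (GSH + GSSG) and reduced GSH were assayed spectrophotometrically from optical density, using net rate against a standard-curve slope and intercept, times a dilution factor. Homogenate protein was measured by the Lowry method.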

[3] = Inhibition of superoxide dismutase in Wistar rat brain; type: tissue-based
Catalase = molecular target: T1, Catalase (Rattus norvegicus, UniProt P04762); test: Inhibition of catalase in Wistar rat brain
T1 sequence (P04762 whole entry): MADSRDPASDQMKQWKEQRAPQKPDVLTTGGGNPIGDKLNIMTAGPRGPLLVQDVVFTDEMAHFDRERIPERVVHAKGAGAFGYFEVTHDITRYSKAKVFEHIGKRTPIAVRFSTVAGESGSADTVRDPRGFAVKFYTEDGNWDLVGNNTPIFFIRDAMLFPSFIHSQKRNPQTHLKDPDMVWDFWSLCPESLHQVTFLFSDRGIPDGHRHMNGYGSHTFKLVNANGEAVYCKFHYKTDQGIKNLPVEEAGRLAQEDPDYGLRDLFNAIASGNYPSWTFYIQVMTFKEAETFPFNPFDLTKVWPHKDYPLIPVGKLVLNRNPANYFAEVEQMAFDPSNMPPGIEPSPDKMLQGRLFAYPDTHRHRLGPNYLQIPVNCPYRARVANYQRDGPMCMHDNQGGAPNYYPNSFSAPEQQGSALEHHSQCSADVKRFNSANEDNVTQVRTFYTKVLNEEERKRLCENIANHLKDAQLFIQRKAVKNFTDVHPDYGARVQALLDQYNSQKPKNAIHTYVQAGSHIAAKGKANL

Staphylococcus aureus [4] = test: Antibacterial activity against Staphylococcus aureus after 18 hrs; type: functional
Klebsiella pneumoniae [5] = test: Antibacterial activity against Klebsiella pneumoniae after 18 hrs; type: functional
Bacillus subtilis [6] = test: Antibacterial activity against Bacillus subtilis after 18 hrs; type: functional
Escherichia coli [7] = test: Antibacterial activity against Escherichia coli after 18 hrs; type: functional
Brain [8] = test: Antioxidant activity in Wistar rat brain assessed as superoxide dismutase content; type: functional
Brain [9] = test: Antioxidant activity in Wistar rat brain assessed as catalase content; type: functional
Brain [10] = test: Antioxidant activity in Wistar rat brain assessed as lipid peroxidation; type: functional, tissue-based
Brain [11] = test: Antioxidant activity in Wistar rat brain assessed as glutathione content; type: functional; method in brief: as §1
Klebsiella pneumoniae [12] = test: Antibacterial activity against Klebsiella pneumoniae at 1 mg/mL after 18 hrs by disc diffusion assay; type: functional; settings: read-out: IZ
Method in brief: (§2)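 Bacteria were grown in nutrient broth at 37 °C for 18 h on a rotary shaker at 150 rpm. Compounds were dissolved in DMF. Nutrient agar plates were dried at 35–36 °C for about 30 min, and test strains were spread on the surface. Discs were applied, and plates were inverted and incubated at 37 °C. A DMF blank was run.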

Staphylococcus aureus [13] = test: Antibacterial activity against Staphylococcus aureus at 1 mg/mL after 18 hrs by disc diffusion assay; type: functional; settings: read-out: IZ; method in brief: as §2
Bacillus subtilis [14] = test: Antibacterial activity against Bacillus subtilis at 1 mg/mL after 18 hrs by disc diffusion assay; type: functional; settings: read-out: IZ; method in brief: as §2
Escherichia coli [15] = test: Antibacterial activity against Escherichia coli at 1 mg/mL after 18 hrs by disc diffusion assay; type: functional; settings: read-out: IZ; method in brief: as §2
Klebsiella pneumoniae [16] = test: Antibacterial activity against Klebsiella pneumoniae at 2 mg/mL after 18 hrs by disc diffusion assay; type: functional; settings: read-out: IZ; method in brief: as §2
Staphylococcus aureus [17] = test: Antibacterial activity against Staphylococcus aureus at 2 mg/mL after 18 hrs by disc diffusion assay; type: functional; settings: read-out: IZ; method in brief: as §2
Bacillus subtilis [18] = test: Antibacterial activity against Bacillus subtilis at 2 mg/mL after 18 hrs by disc diffusion assay; type: functional; settings: read-out: IZ; method in brief: as §2
Escherichia coli [19] = test: Antibacterial activity against Escherichia coli at 2 mg/mL after 18 hrs by disc diffusion assay; type: functional; settings: read-out: IZ; method in brief: as §2

| Compound | EC50 (Brain [1]) | EC50 (Brain [2]) | EC50 [3] | EC50 (Catalase) | MIC (Staphylococcus aureus [4]) | MIC (Klebsiella pneumoniae [5]) | MIC (Bacillus subtilis [6]) | MIC (Escherichia coli [7]) | Activity (Brain [8]) | Activity (Brain [9]) | Activity (Brain [10]) | Activity (Brain [11]) | zone of inhibition at 1000 µg/mL (Klebsiella pneumoniae [12]) | zone of inhibition at 1000 µg/mL (Staphylococcus aureus [13]) | zone of inhibition at 1000 µg/mL (Bacillus subtilis [14]) | zone of inhibition at 1000 µg/mL (Escherichia coli [15]) | zone of inhibition at 2000 µg/mL (Klebsiella pneumoniae [16]) | zone of inhibition at 2000 µg/mL (Staphylococcus aureus [17]) | zone of inhibition at 2000 µg/mL (Bacillus subtilis [18]) | zone of inhibition at 2000 µg/mL (Escherichia coli [19]) |
| --- | --- | --- | --- | --- | --- | --- | --- | --- | --- | --- | --- | --- | --- | --- | --- | --- | --- | --- | --- | --- |
| COc1ccc2c3c1O[C@H]1C[C@@H](OP(=O)(NCCO)N(CCCl)CCCl)C=C[C@@]31CCN(C)C2 (stereo partly specified) | 1.42 µg/mL (≈ 2.66 µM) | 1.03 µg/mL (≈ 1.93 µM) | 1.28 µg/mL (≈ 2.4 µM) | 1.52 µg/mL (≈ 2.84 µM) | 0.29 µg/mL (≈ 0.543 µM) | 0.15 µg/mL (≈ 0.281 µM) | 0.11 µg/mL (≈ 0.206 µM) | 0.35 µg/mL (≈ 0.655 µM) | 29.86 µg/mL | 287.59 µg/mL | 72.3 µg/mL | 4.73 µg/mL | 1.47 mm | 1.47 mm | 2.22 mm | 1.32 mm | 4.45 mm | 4.78 mm | 3.46 mm | 3.86 mm |
| COc1ccc2c3c1O[C@H]1C[C@@H](OP(=O)(Oc4ccc([N+](=O)[O-])cc4)OP(=O)(O)O)C=C[C@@]31CCN(C)C2 (stereo partly specified) | 3.33 µg/mL (≈ 5.86 µM) | 2.15 µg/mL (≈ 3.78 µM) | 2.69 µg/mL (≈ 4.73 µM) | 2.92 µg/mL (≈ 5.14 µM) | 0.76 µg/mL (≈ 1.34 µM) | 0.28 µg/mL (≈ 0.493 µM) | 0.19 µg/mL (≈ 0.334 µM) | 0.46 µg/mL (≈ 0.809 µM) | 29.55 µg/mL | 287.38 µg/mL | 72.2 µg/mL | 4.22 µg/mL | 1.88 mm | 2.38 mm | 2.05 mm | 2.42 mm | 5.45 mm | 4.56 mm | 3.78 mm | 4.97 mm |
| COc1ccc2c3c1O[C@H]1C[C@@H](OP(=O)(SCCO)N(CCCl)CCCl)C=C[C@@]31CCN(C)C2 (stereo partly specified) | 1.33 µg/mL (≈ 2.41 µM) | 1.11 µg/mL (≈ 2.01 µM) | 1.62 µg/mL (≈ 2.94 µM) | 1.67 µg/mL (≈ 3.03 µM) | 0.21 µg/mL (≈ 0.381 µM) | 0.59 µg/mL (≈ 1.07 µM) | 0.13 µg/mL (≈ 0.236 µM) | 0.26 µg/mL (≈ 0.471 µM) | 29.55 µg/mL | 285.32 µg/mL | 71.2 µg/mL | 4.92 µg/mL | 2.08 mm | 1.53 mm | 1.72 mm | 1.14 mm | 6.46 mm | 3.09 mm | 3.01 mm | 2.21 mm |
| VITAMIN E [listing 1 of 2 here] | 1.22 µg/mL | 0.99 µg/mL | 1.03 µg/mL | 1.48 µg/mL |  |  |  |  |  |  |  |  |  |  |  |  |  |  |  |  |
| COc1ccc2c3c1O[C@H]1C[C@@H](OP(=O)(OCCO)Oc4ccc([N+](=O)[O-])cc4)C=C[C@@]31CCN(C)C2 (stereo partly specified) | 3.17 µg/mL (≈ 5.95 µM) | 2.82 µg/mL (≈ 5.3 µM) | 3.28 µg/mL (≈ 6.16 µM) | 3.28 µg/mL (≈ 6.16 µM) | 1.09 µg/mL (≈ 2.05 µM) | 0.39 µg/mL (≈ 0.732 µM) | 0.25 µg/mL (≈ 0.469 µM) | 0.67 µg/mL (≈ 1.26 µM) | 29.41 µg/mL | 286.43 µg/mL | 72.1 µg/mL | 5.21 µg/mL | 2.69 mm | 1.9 mm | 2.61 mm | 1.53 mm | 4.96 mm | 4.27 mm | 3.71 mm | 5.01 mm |
| COc1ccc2c3c1O[C@H]1C[C@@H](O)C=C[C@@]31CCN(C)C2 [GALANTAMINE] | 4.93 µg/mL (≈ 17.2 µM) | 4.21 µg/mL (≈ 14.7 µM) | 3.84 µg/mL (≈ 13.4 µM) | 5.06 µg/mL (≈ 17.6 µM) | 1 µg/mL (≈ 3.48 µM) | 0.62 µg/mL (≈ 2.16 µM) | 0.18 µg/mL (≈ 0.626 µM) | 0.7 µg/mL (≈ 2.44 µM) | 29.37 µg/mL | 283.44 µg/mL | 70.7 µg/mL | 4.69 µg/mL | 1.83 mm | 1.39 mm | 1.65 mm | 1.47 mm | 2.21 mm | 2.66 mm | 2.25 mm | 2.02 mm |
| COc1ccc2c3c1O[C@H]1C[C@@H](OP(=O)(NCCO)Oc4ccc([N+](=O)[O-])cc4)C=C[C@@]31CCN(C)C2 (stereo partly specified) | 2.81 µg/mL (≈ 5.29 µM) | 1.08 µg/mL (≈ 2.03 µM) | 2.57 µg/mL (≈ 4.84 µM) | 4.94 µg/mL (≈ 9.29 µM) | 0.81 µg/mL (≈ 1.52 µM) | 0.42 µg/mL (≈ 0.79 µM) | 0.21 µg/mL (≈ 0.395 µM) | 0.44 µg/mL (≈ 0.828 µM) | 29.37 µg/mL | 284.32 µg/mL | 72.5 µg/mL | 4.72 µg/mL | 2.43 mm | 1.59 mm | 1.53 mm | 1.62 mm | 5.44 mm | 3.94 mm | 4.16 mm | 4.44 mm |
| O=C1O[C@H]([C@@H](O)CO)C(O)=C1O [ASCORBIC ACID] | 1.02 µg/mL (≈ 5.79 µM) | 0.98 µg/mL (≈ 5.56 µM) | 0.99 µg/mL (≈ 5.62 µM) |  |  |  |  |  |  | 385.46 µg/mL | 88.1 µg/mL | 31.34 µg/mL |  |  |  |  |  |  |  |  |
| COc1ccc2c3c1O[C@H]1C[C@@H](OP(=O)(Oc4ccc([N+](=O)[O-])cc4)SCCO)C=C[C@@]31CCN(C)C2 (stereo partly specified) | 2.64 µg/mL (≈ 4.81 µM) | 1.49 µg/mL (≈ 2.72 µM) | 1.55 µg/mL (≈ 2.83 µM) | 4.25 µg/mL (≈ 7.75 µM) | 0.29 µg/mL (≈ 0.529 µM) | 0.36 µg/mL (≈ 0.656 µM) | 0.1 µg/mL (≈ 0.182 µM) | 0.34 µg/mL (≈ 0.62 µM) | 29.69 µg/mL | 288.58 µg/mL | 72.8 µg/mL | 4.77 µg/mL | 2.36 mm | 2.5 mm | 1.81 mm | 3.62 mm | 5.01 mm | 4.91 mm | 3.06 mm | 4.38 mm |
| COc1ccc2c3c1O[C@H]1C[C@@H](OP(=O)(OCCO)N(CCCl)CCCl)C=C[C@@]31CCN(C)C2 (stereo partly specified) | 2.87 µg/mL (≈ 5.36 µM) | 2.02 µg/mL (≈ 3.77 µM) | 1.98 µg/mL (≈ 3.7 µM) | 2.21 µg/mL (≈ 4.13 µM) | 0.42 µg/mL (≈ 0.784 µM) | 0.57 µg/mL (≈ 1.06 µM) | 0.28 µg/mL (≈ 0.523 µM) | 0.5 µg/mL (≈ 0.934 µM) | 29.02 µg/mL | 291.27 µg/mL | 68.2 µg/mL | 4.67 µg/mL | 1.65 mm | 3.03 mm | 1.63 mm | 1.57 mm | 4.76 mm | 5.02 mm | 4.89 mm | 3.18 mm |
| O=C(N[C@H](CO)[C@H](O)c1ccc([N+](=O)[O-])cc1)C(Cl)Cl [CHLORAMPHENICOL] |  |  |  |  | 0.2 µg/mL (≈ 0.619 µM) | 0.13 µg/mL (≈ 0.402 µM) | 0.15 µg/mL (≈ 0.464 µM) | 0.25 µg/mL (≈ 0.774 µM) |  |  |  |  | 3.62 mm | 2.67 mm | 1.02 mm | 2.02 mm | 4.02 mm | 3.08 mm | 2.99 mm | 3.27 mm |
| VITAMIN E [listing 2 of 2 here] |  |  |  |  |  |  |  |  | 32.3 µg/mL | 403 µg/mL | 82.8 µg/mL | 43.6 µg/mL |  |  |  |  |  |  |  |  |
